Series [1] is described as follows: Selectivity index, ratio of CC50 for human MT4 cells to EC50 for HIV ROD. As to conditions: read-out: Ratio CC50/EC50. It counts as toxicity, cell-based.
Series [2] deals with Human immunodeficiency virus. Nature of the series: Antiviral activity against HIV ROD in human MT4 cells assessed as inhibition of virus-induced cytopathogenicity by MTT assay. It counts as functional, organism-based. As to conditions: Human immunodeficiency virus 2, ROD. A digest of the protocol: (§1)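 MT-4 cells resuspended at 6 × 10⁵ cells/mL, infected with HIV-1 IIIB or HIV-2 ROD at 100–300 CCID50, serial 5-fold compound dilutions. After 5 days, viability read by MTT reduction at 540 and 690 nm, median OD of three wells. EC50 = concentration giving 50% protection from viral cytopathic effect; mean ± SD of three separate experiments.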
On the technique in general: Protection from cytopathic effect is a common read-out in antiviral testing.

The nature of series [3]: Selectivity index, ratio of CC50 for human MT4 cells to EC50 for HIV 3B. In kind it is toxicity, cell-based. As to conditions: read-out: Ratio CC50/EC50.
The subject of series [4] is Human immunodeficiency virus. As to the kind of experiment: Antiviral activity against HIV 3B in human MT4 cells assessed as inhibition of virus-induced cytopathogenicity by MTT assay. As to conditions: Human immunodeficiency virus 1, 3B. In kind it is functional, organism-based. A digest of the protocol: as §1
Series [5] is described as follows: Selectivity index, ratio of IC50 for human PBMC to IC50 for HIV 3B.
Series [6] deals with Human immunodeficiency virus. Nature of the series: Antiviral activity against HIV 3B in PHA-stimulated human PBMC assessed as inhibition of p24 antigen production by ELISA. It counts as functional, organism-based. To be noted: Human immunodeficiency virus 1, 3B. The gist of the method:
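PBMCs from healthy donors isolated by density centrifugation, PHA-stimulated 3 days, washed, plated at 2 × 10⁵ per 200 µL with serial compound dilutions and infected with HIV at 1000 CCID50 per mL. On day 4, supernatant partly replaced with fresh compound-containing medium. At day 7, p24 in supernatant measured by ELISA. EC50 = 50% inhibition of p24; mean ± SD, at least two experiments.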
Background: In an ELISA, binding on a coated surface is turned into a signal by an enzyme label.

Series [7] in a line: Cytotoxicity against mock-infected human PBMC. It counts as cell-based. The gist of the method:
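Mock-infected PHA-stimulated PBMCs cultured with serial compound dilutions. Viability determined by trypan blue exclusion. CC50 = concentration reducing viability by 50%; mean ± SD of at least two separate experiments.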

A short description of series [8]: Cytotoxicity against mock-infected human MT4 cells by MTT assay. In kind it is cell-based. A digest of the protocol: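 Mock-infected MT-4 cells (6 × 10⁵ cells/mL) exposed to serial 5-fold compound dilutions in parallel with infected cultures. After 5 days, viability measured by MTT formazan absorbance (540 and 690 nm; median OD of three wells). CC50 = concentration reducing OD540 of mock-infected control by 50%; mean ± SD of three separate experiments.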
A general note: Formazan colour is commonly taken as a measure of viable cells.

Data on 13 molecules can be found in ChEMBL document CHEMBL1140865, “Studies on anti-HIV quinolones: new insights on the C-6 position” (Bioorg Med Chem, 2009).

Converted amounts (≈) assume the structure as drawn. Where only a bound is given, the exact number is not on record here.

For the molecule `Cn1cc(C(=O)O)c(=O)c2cc(N)c(N3CCN(c4ccccn4)CC3)cc21`, the selectivity ratio in series [1] was 10; in series [3], 15. In addition, the EC50 (as a rule, the midpoint of the concentration-response curve) in series [2] came out at 0.097 µg/mL (≈ 0.256 µM); in series [4] it was 0.058 µg/mL (≈ 0.153 µM).

Consider `Cn1cc(C(=O)O)c(=O)c2cc(O)c(N3CCN(c4ccc5ccccc5n4)CC3)cc21`, for which the selectivity ratio in series [1] was determined as 14; in series [3], 6. Further, the EC50 in series [2] is 0.033 µg/mL (≈ 0.0767 µM); in series [6], 0.26 µg/mL (≈ 0.604 µM); in series [4], 0.08 µg/mL (≈ 0.186 µM). Besides, the “Ratio CC50/EC50” value in series [5] was found to be 7. The cytotoxic concentration (CC50) (usually the concentration at which the toxic effect on the cells reaches its halfway point) in series [7] was 1.91 µg/mL (≈ 4.44 µM); in series [8], 0.47 µg/mL (≈ 1.09 µM).

Take `Cn1cc(C(=O)O)c(=O)c2cc(O)c(N3CCN(c4cccc(C(F)(F)F)c4)CC3)cc21`: the EC50 in series [2] was at least 0.133 µg/mL; in series [6], 0.4 µg/mL (≈ 0.894 µM); in series [4] it was at least 1.13 µg/mL. In addition, in series [5], the “Ratio CC50/EC50” value is recorded as 4. For the same molecule, the CC50 in series [7] turned out to be 1.61 µg/mL (≈ 3.6 µM); in series [8] it was 1.13 µg/mL (≈ 2.53 µM).

For `Cn1cc(C(=O)O)c(=O)c2cc(O)c(N3CCN(c4nc5ccccc5s4)CC3)cc21`, the selectivity ratio in series [1] and in series [3] was under 1 each time. The EC50 in series [2] and in series [4] was over 0.02 µg/mL in each case. Moreover, the half-maximal cytotoxic concentration (CC50) in series [8] was 0.02 µg/mL (≈ 0.0458 µM).

For the molecule `Cn1cc(C(=O)O)c(=O)c2cc(O)c(N3CCN(c4cnccn4)CC3)cc21`, the selectivity ratio in series [1] and in series [3] was under 1 throughout. Further, the EC50 in series [2] and in series [4] was over 125 µg/mL in each case. In series [8], the CC50 was over 125 µg/mL.

As for `Cn1cc(C(=O)O)c(=O)c2cc(C(F)(F)F)c(N3CCN(c4nc5ccccc5s4)CC3)cc21`, the selectivity ratio in series [1] and in series [3] was under 1 throughout. Further, the EC50 in series [2] and in series [4] was over 0.54 µg/mL in each case. This molecule also showed a cytotoxic concentration (CC50) in series [8] of 0.54 µg/mL (≈ 1.11 µM).

`Cn1cc(C(=O)O)c(=O)c2cc(C(F)(F)F)c(N3CCN(c4ccccn4)CC3)cc21`: the selectivity ratio in series [1] and in series [3] was under 1 each time. Moreover, the half-maximal effective concentration (EC50) in series [2] and in series [4] was over 13.9 µg/mL throughout. Further, the CC50 in series [8] was 13.9 µg/mL (≈ 32.2 µM).

In the case of `Cn1cc(C(=O)O)c(=O)c2cc(C(F)(F)F)c(N3CCN(c4cccc(C(F)(F)F)c4)CC3)cc21`, the selectivity ratio in series [1] and in series [3] was under 1 in each case. In addition, the EC50 in series [2] and in series [4] was over 1.65 µg/mL throughout. This molecule also gave a CC50 in series [8] of 1.65 µg/mL (≈ 3.3 µM).

Take `COc1cc2c(=O)c(C(=O)O)cn(C)c2cc1N1CCN(c2ccccn2)CC1`: the selectivity ratio in series [1] came out at 6.5; in series [3], 5. Further, the EC50 was 0.4 µg/mL (≈ 1.01 µM) in series [2], 1.78 µg/mL (≈ 4.51 µM) in series [6] and 0.47 µg/mL (≈ 1.19 µM) in series [4]. The “Ratio CC50/EC50” value in series [5] was determined as 5. Moreover, the CC50 stood at 8.46 µg/mL (≈ 21.4 µM) in series [7] and 2.55 µg/mL (≈ 6.47 µM) in series [8].

With `COc1cc2c(=O)c(C(=O)O)cn(C)c2cc1N1CCN(c2nc3ccccc3s2)CC1`, the selectivity ratio in series [1] and in series [3] was under 1 throughout. For the same molecule, the EC50 in series [2] and in series [4] was over 0.05 µg/mL in each case. The same molecule yielded a 50% cytotoxic concentration (CC50) in series [8] of 0.05 µg/mL (≈ 0.111 µM).

As to `Cn1cc(C(=O)O)c(=O)c2cc(O)c(N3CCN(c4ccccn4)CC3)cc21`, the selectivity ratio was over 96 in series [1] and over 68 in series [3]. Besides, the EC50 came to 1.31 µg/mL (≈ 3.44 µM) in series [2], 0.39 µg/mL (≈ 1.03 µM) in series [6] and 1.85 µg/mL (≈ 4.86 µM) in series [4]. The “Ratio CC50/EC50” value in series [5] is given as “>=44”. For the same molecule, the CC50 in series [7] is at least 17.2 µg/mL; in series [8] it was over 125 µg/mL.

`Cc1ccnc2c1NC(=O)c1cccnc1N2C1CC1` [NEVIRAPINE]: the values for the concentration giving a half-maximal response (EC50) in series [2] and in series [4] were over 4 µg/mL and 0.023 µg/mL (≈ 0.0864 µM), respectively. The selectivity ratio in series [3] was over 176. The half-maximal cytotoxic concentration (CC50) in series [8] is over 4 µg/mL.

`Cc1cn([C@H]2C[C@H](N=[N+]=[N-])[C@@H](CO)O2)c(=O)[nH]c1=O` [ZIDOVUDINE]: the selectivity ratio in series [1] was determined as 2480; in series [3], 1340. Further, the EC50 came out at 0.0008 µg/mL (≈ 0.00299 µM) in series [2] and 0.0015 µg/mL (≈ 0.00561 µM) in series [4]. In series [8], this molecule had a half-maximal cytotoxic concentration (CC50) of 2.01 µg/mL (≈ 7.52 µM).
